Laboratory results from ChEMBL document CHEMBL1155311, “Synthesis and evaluation of N-[(1S,2S)-3-(4-chlorophenyl)-2-(3-cyanophenyl)-1-methylpropyl]-2-methyl-2-aminopropanamide as human cannabinoid-1 receptor (CB1R) inverse agonists” (Bioorg Med Chem Lett, 2009).

What was measured:
Homo sapiens = species on record: Homo sapiens; experiment: Selectivity ratio of IC50 of human recombinant CB2 receptor to IC50 of human recombinant CB1 receptor
Cannabinoid receptor 2 = Cannabinoid receptor 2 (Homo sapiens, UniProt P34972); experiment: Displacement of [3H]CP-55940 from recombinant human CB2 receptor expressed in CHO cell; type: cell-based
Chain of Cannabinoid receptor 2 (P34972 whole entry): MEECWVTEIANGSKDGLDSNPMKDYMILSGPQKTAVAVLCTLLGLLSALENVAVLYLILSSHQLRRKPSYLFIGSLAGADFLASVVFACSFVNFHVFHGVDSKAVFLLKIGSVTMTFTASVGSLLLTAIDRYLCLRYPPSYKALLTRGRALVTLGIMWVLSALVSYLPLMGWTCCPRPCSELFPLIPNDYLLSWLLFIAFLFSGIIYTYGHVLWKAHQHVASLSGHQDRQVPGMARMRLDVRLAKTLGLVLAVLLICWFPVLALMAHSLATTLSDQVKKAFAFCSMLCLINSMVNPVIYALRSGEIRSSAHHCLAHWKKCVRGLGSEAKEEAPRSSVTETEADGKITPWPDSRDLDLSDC

Cannabinoid receptor 1 [1] = molecular target: T1, Cannabinoid receptor 1 (Homo sapiens, UniProt P21554); experiment: Displacement of [3H]CP-55940 from recombinant human CB1 receptor expressed in CHO cells; type: cell-based
T1 sequence (P21554 whole entry): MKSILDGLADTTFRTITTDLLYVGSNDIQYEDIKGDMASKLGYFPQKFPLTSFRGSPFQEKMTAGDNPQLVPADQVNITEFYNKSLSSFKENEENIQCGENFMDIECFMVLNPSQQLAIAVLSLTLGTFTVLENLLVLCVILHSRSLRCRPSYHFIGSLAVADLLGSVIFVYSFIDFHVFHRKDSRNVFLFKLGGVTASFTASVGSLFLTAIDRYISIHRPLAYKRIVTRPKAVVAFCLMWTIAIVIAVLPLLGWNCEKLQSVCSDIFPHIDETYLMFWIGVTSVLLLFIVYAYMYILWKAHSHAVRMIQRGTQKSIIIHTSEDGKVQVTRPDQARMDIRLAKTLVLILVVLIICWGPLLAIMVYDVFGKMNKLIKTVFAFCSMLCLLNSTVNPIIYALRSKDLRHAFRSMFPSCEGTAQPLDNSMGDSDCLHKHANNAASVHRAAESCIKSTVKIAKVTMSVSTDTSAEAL

Liver microsomes [2] = experiment: Metabolic stability in human liver microsomes assessed as glucuronide formation; type: ADME, Microsome
In short: (§1)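 Rat or human liver microsomes (1 mg/mL protein) were incubated in 100 mM potassium phosphate, pH 7.4, with 10 mM MgCl2, alamethicin, 5 mM D-saccharic acid 1,4-lactone and 3 mM UDPGA. Incubation ran 90 min at 37 °C with shaking and was quenched with 2 volumes of cold acetonitrile. After centrifugation, glucuronide was detected in the supernatant by LC–MS/MS.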

Liver microsomes [3] = experiment: Metabolic stability in rat liver microsomes assessed as glucuronide formation; type: ADME, Microsome
In short: as §1

Cannabinoid receptor 1 [4] = molecular target: T1, Cannabinoid receptor 1; experiment: Inverse agonist activity at human CB1 receptor assessed as forskolin-induced cAMP level by adenylyl cyclase activation flash plate assay; type: functional
Cytochrome P450 3A4 = Cytochrome P450 3A4 (Homo sapiens, UniProt P08684); experiment: Inhibition of CYP3A4; type: ADME
Chain of Cytochrome P450 3A4 (P08684 whole entry): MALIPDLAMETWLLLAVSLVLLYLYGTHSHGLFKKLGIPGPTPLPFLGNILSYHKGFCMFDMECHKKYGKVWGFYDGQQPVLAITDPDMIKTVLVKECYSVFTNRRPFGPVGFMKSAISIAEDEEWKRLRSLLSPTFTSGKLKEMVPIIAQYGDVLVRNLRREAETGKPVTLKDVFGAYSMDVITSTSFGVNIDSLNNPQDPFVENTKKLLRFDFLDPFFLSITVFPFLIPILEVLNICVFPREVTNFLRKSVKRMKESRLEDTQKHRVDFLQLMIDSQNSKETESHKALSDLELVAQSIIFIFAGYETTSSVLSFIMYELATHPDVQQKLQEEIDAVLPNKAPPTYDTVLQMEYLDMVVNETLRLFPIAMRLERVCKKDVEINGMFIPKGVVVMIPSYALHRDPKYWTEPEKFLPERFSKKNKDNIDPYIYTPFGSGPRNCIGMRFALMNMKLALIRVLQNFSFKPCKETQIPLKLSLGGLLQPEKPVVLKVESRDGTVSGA

Row | Compound | Ratio IC50 (Homo sapiens) | IC50 (Cannabinoid receptor 2) [nM] | IC50 (Cannabinoid receptor 1 [1]) [nM] | Stability (Liver microsomes [2]) | Stability (Liver microsomes [3]) | EC50 (Cannabinoid receptor 1 [4]) [nM] | IC50 (Cytochrome P450 3A4) [nM]
1 | C[C@H](NC(=O)C(C)(C)NCCCN(C)C)[C@@H](Cc1ccc(Cl)cc1)c1cccc(C#N)c1 | 8.7 | 25900 | 2980 | – | – | – | –
2 | C[C@H](NC(=O)C(C)(C)Nc1ccncn1)[C@@H](Cc1ccc(Cl)cc1)c1cccc(C#N)c1 | 286 | 14000 | 49.2 | Stable | Stable | – | –
3 | C[C@H](NC(=O)C(C)(C)Nc1cc2ccccc2cn1)[C@@H](Cc1ccc(Cl)cc1)c1cccc(C#N)c1 | 12 | 117 | 10.1 | – | – | 1.9 | –
4 | C[C@H](NC(=O)C(C)(C)Nc1ccccn1)[C@@H](Cc1ccc(Cl)cc1)c1cccc(C#N)c1 | 37 | 1830 | 49 | Stable | Stable | – | –
5 | C[C@H](NC(=O)C(C)(C)Nc1cc(C(F)(F)F)ccn1)[C@@H](Cc1ccc(Cl)cc1)c1cccc(C#N)c1 | 221 | 353 | 1.6 | Stable | Stable | 0.9 | –
6 | C[C@H](NC(=O)C(C)(C)Nc1ccon1)[C@@H](Cc1ccc(Cl)cc1)c1cccc(C#N)c1 | 67 | 3210 | 47.7 | – | – | – | –
7 | C[C@H](NC(=O)C(C)(C)Nc1cc(C(C)(C)C)on1)[C@@H](Cc1ccc(Cl)cc1)c1cccc(C#N)c1 | 30 | 254 | 8.6 | – | – | 3.5 | –
8 | C[C@H](NC(C)(C)C(=O)Nc1ccc(C(F)(F)F)cn1)[C@@H](Cc1ccc(Cl)cc1)c1cccc(C#N)c1 | 13 | 1720 | 132 | – | – | – | > 35000
9 | C[C@H](NC(=O)C(C)(C)Nc1ncc(C(F)(F)F)cc1Cl)[C@@H](Cc1ccc(Cl)cc1)c1cccc(C#N)c1 | 23 | 419 | 17.9 | – | – | – | –
10 | C[C@H](NC(C)(C)C(=O)Nc1cc(-c2ccccc2)on1)[C@@H](Cc1ccc(Cl)cc1)c1cccc(C#N)c1 | 17 | 2310 | 136 | – | – | – | –
11 | C[C@H](NC(=O)C(C)(C)Nc1cc(-c2ccccc2)on1)[C@@H](Cc1ccc(Cl)cc1)c1cccc(C#N)c1 | 1.3 | 234 | 186 | – | – | – | –
12 | C[C@H](NC(=O)C(C)(C)Nc1nc2ccccc2n1C)[C@@H](Cc1ccc(Cl)cc1)c1cccc(C#N)c1 | 15 | 1410 | 97 | – | – | – | –
13 | C[C@H](NC(=O)C(C)(C)Nc1ccc(C(F)(F)F)cn1)[C@@H](Cc1ccc(Cl)cc1)c1cccc(C#N)c1 | 43 | 322 | 7.5 | – | – | 3.2 | 2030

Second part, the compound after the results:

Row | Ratio IC50 (Homo sapiens) | IC50 (Cannabinoid receptor 2) [nM] | IC50 (Cannabinoid receptor 1 [1]) [nM] | Stability (Liver microsomes [2]) | Stability (Liver microsomes [3]) | EC50 (Cannabinoid receptor 1 [4]) [nM] | IC50 (Cytochrome P450 3A4) [nM] | Compound
14 | 57 | 699 | 12.2 | – | – | – | – | C[C@H](NC(=O)C(C)(C)Nc1ncc(Cl)cc1Cl)[C@@H](Cc1ccc(Cl)cc1)c1cccc(C#N)c1
15 | – | 6110 | 301 | – | – | – | – | Cc1cc(NC(C)(C)C(=O)N[C@@H](C)[C@@H](Cc2ccc(Cl)cc2)c2cccc(C#N)c2)[nH]n1
16 | 65 | 13300 | 203 | – | – | – | – | C[C@H](NC(=O)C(C)(C)Nc1ccnn1C)[C@@H](Cc1ccc(Cl)cc1)c1cccc(C#N)c1
17 | 84 | 3860 | 46.1 | – | – | – | – | Cc1cc(NC(C)(C)C(=O)N[C@@H](C)[C@@H](Cc2ccc(Cl)cc2)c2cccc(C#N)c2)on1
18 | 20 | – | – | – | – | – | – | Cc1cc(NC(C)(C)C(=O)N[C@@H](C)[C@@H](Cc2ccc(Cl)cc2)c2cccc(C#N)c2)n[nH]1
19 | 265 | 5160 | 19.5 | – | – | – | – | Cc1cc(NC(C)(C)C(=O)N[C@@H](C)[C@@H](Cc2ccc(Cl)cc2)c2cccc(C#N)c2)no1
20 | 15 | 547 | 37.7 | – | – | – | – | Cc1ccnc(NC(C)(C)C(=O)N[C@@H](C)[C@@H](Cc2ccc(Cl)cc2)c2cccc(C#N)c2)c1
